Publication PMC7125971 (European Journal of Medicinal Chemistry, 2015)
Entries after “also recorded” stand apart in the source; their conditions may differ.

Assays:
Para-influenza-3 virus = assay: organism not typed; type: cell-based; conditions: Vero, read-out: EC50 Para-influenza-3 virus
Reovirus-1 = assay: organism not typed; type: cell-based; conditions: Vero, read-out: EC50 Reovirus-1
[1] = system: HeLa cells (cervical carcinoma); assay: Antiproliferative assay; type: cell-based, human
Summary of the method: (§1)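 Cells grown as monolayers in DMEM with 10% FBS, 2 mM L-glutamine, 100 U/ml penicillin and 100 μg/ml streptomycin at 37 °C, 5% CO2. 5000 cells/well seeded on day 0. Compound added in five 10-fold dilutions (0.01–100 μM); final DMSO ≤0.1%. Cells incubated 72 h, then MTT; absorbance converted to percentage growth vs same-plate untreated controls. Quadruplicate points in three experiments; ANOVA with Tukey post-hoc test.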

[2] = system: 3T3 cells (embryonal murine fibroblasts); assay: Cytotoxic effects on embryonal murine fibroblasts 3T3; type: cell-based, mouse
Summary of the method: as §1

[3] = system: all tested malignant cell lines; assay: Cytostatic activity on the whole panel of malignant cell lines; type: cell-based
Summary of the method: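 Malignant lines HeLa, SW620, MiaPaCa-2, HepG2 and CFPAC-1 grown as monolayers in DMEM with 10% FBS at 37 °C, 5% CO2. Plated at 5000 cells/well and exposed 72 h to five 10-fold dilutions (0.01–100 μM), with DMSO ≤0.1%. Growth read by MTT and converted to percentage growth by NIH formulas. Quadruplicate points in three experiments; ANOVA with Tukey post-hoc test.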

[4] = system: African green monkey kidney epithelial cells (Vero); conditions: alteration of normal cell morphology, listed as C00010
[5] = system: human embryonic lung cells (HEL); assay: Cytostatic activity; type: cell-based
Summary of the method: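 HEL cells seeded at 5 × 10^3 cells/well and allowed to proliferate 24 h. Medium with varying compound concentrations then added, and cells incubated 3 days at 37 °C. Cell number counted by Coulter counter. CC50 (50% reduction in proliferation vs untreated controls) read from plots of cell number (% of control) against concentration.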

[6] = system: Madin Darby canine kidney (MDCK) cells
[7] = system: Crandell-Rees feline kidney cells (CRFK)
[8] = system: human cytomegalovirus (HCMV); assay: Anti-HCMV activity in HEL cells, strain not told apart in the statement; type: cell-based; conditions: compared to compound 3
Punta Toro virus = assay: microbe, parasite or virus in culture; type: cell-based; conditions: Vero, read-out: EC50 Punta Toro virus

| Structure (SMILES) | EC50 (Reovirus-1) | cytotoxic effects on 3T3 cells (in words) [2] | cytostatic activity on the malignant cell line panel (in words) [3] | also measured |
| --- | --- | --- | --- | --- |
| Nc1ncnc2c1ncn2C[C@H](O)CO [(S)-DHPA, (S)-9-(2,3-dihydroxypropyl)adenine, reference compound] | > 250 µM | – | – | EC50 (Para-influenza-3 virus): > 250 µM |
| O=C1O/C(=C\Cn2cnc3cncc(Br)c32)C(OCc2ccccc2)=C1OCc1ccccc1 [Compound 1, 3,4-di-O-benzyl-5-(9-(3-bromo-1H-imidazo[4,5-c]pyridine-9-yl)ethylidene)furan-2(5H)-one] | – | low cytotoxic effects; also recorded: moderate or low cytotoxic effects | weak and nonselective antiproliferative activity | activity / cytostatic effects on HeLa cells (in words) [1]: moderate activity |
| O=C1O/C(=C\Cn2cnc3c(F)nc(F)c(Cl)c32)C(OCc2ccccc2)=C1OCc1ccccc1 [Compound 2, 3,4-di-O-benzyl-5-(9-(3-chloro-2,6-difluoro-1H-imidazo[4,5-c]pyridine-9-yl)ethylidene)furan-2(5H)-one] | > 20 µM | – | – | activity / cytostatic effects on HeLa cells (in words) [1]: no cytostatic effects; EC50 (Para-influenza-3 virus): > 20 µM; MCC [4]: ≥20 µM |
| O=C1O/C(=C\Cn2cnc3c(Cl)c(F)nc(F)c32)C(OCc2ccccc2)=C1OCc1ccccc1 [Compound 3, 3,4-di-O-benzyl-5-(7-(3-chloro-2,6-difluoro-1H-imidazo[4,5-c]pyridine-7-yl)ethylidene)furan-2(5H)-one] | > 20 µM | did not show any cytostatic effects | – | activity / cytostatic effects on HeLa cells (in words) [1]: did not show any cytostatic effects; cytotoxic effects on HEL cells (in words) [5]: without cytotoxic effects; also recorded: did not show any cytostatic effects; EC50 (Para-influenza-3 virus): > 20 µM; cytostatic effects on MDCK cells (in words) [6]: did not show any cytostatic effects; cytostatic effects on CRFK cells (in words) [7]: did not show any cytostatic effects |
| O=C1NC(O)(CCn2cnc3cncc(Br)c32)C(OCc2ccccc2)=C1OCc1ccccc1 (centres unmarked) [Compound 6, 3,4-di-O-benzyl-5-(9-(3-bromo-1H-imidazo[4,5-c]pyridine-9-yl)ethyl)-5-hydroxy-1H-pyrrolo-2(5H)-one] | – | moderate or low cytotoxic effects | weak and nonselective antiproliferative activity | – |
| Nc1nc(F)c(Cl)c2c1ncn2CCC1(O)NC(=O)C(OCc2ccccc2)=C1OCc1ccccc1 (centres unmarked) [Compound 7, 5-(9-(6-amino-3-chloro-2-fluoro-1H-imidazo[4,5-c]pyridine-9-yl)ethyl)-3,4-di-O-benzyl-5-hydroxy-1H-pyrrolo-2(5H)-one] | – | – | – | anti-HCMV activity (in words) [8]: lost anti-HCMV activity; also recorded: loss of anti-HCMV activity |
| O=C1O/C(=C\Cn2cnc3c(Cl)c(F)nc(F)c32)C(O)=C1O [Compound 8, 5-(2-(7-chloro-4,6-difluoro-3H-imidazo[4,5-c]pyridine-3-yl)ethylidene)-3,4-dihydroxyfuran-2(5H)-one] | – | – | – | anti-HCMV activity (in words) [8]: loss of anti-HCMV activity |
| O=C1O/C(=C\Cn2cc(I)c3c(Cl)ncnc32)C(OCc2ccccc2)=C1OCc1ccccc1 [Compound 10, 3,4-di-O-benzyl-5-(9-(6-chloro-7-iodo-7H-pyrrolo[2,3-d]pyrimidine-9-yl)ethylidene)furan-2(5H)-one] | – | – | no marked cytostatic nor antiviral activities | – |
| O=C1NC(O)(/C=C\n2cc(I)c3c(Cl)ncnc32)C(OCc2ccccc2)=C1OCc1ccccc1 (centres unmarked) [Compound 12, 3,4-di-O-benzyl-5-(9-(6-chloro-7-iodo-7H-pyrrolo[2,3-d]pyrimidine-9-yl)-vinyl)-5-hydroxy-1H-pyrrolo-2(5H)-one] | – | moderate or low cytotoxic effects | weak and nonselective antiproliferative activity; also recorded: no marked cytostatic nor antiviral activities | – |
| O=C1O/C(=C\Cn2cnc3cc[nH]c3c2=O)C(OCc2ccccc2)=C1OCc1ccccc1 [Compound 14, 3,4-di-O-benzyl-5-(1-(3H-pyrrolo[3,2-d]pyrimidine-4(5H)-one-1-yl)ethylidene)furan-2(5H)-one] | – | without cytotoxic effects | – | – |
| NC(=O)c1ncn([C@@H]2O[C@H](CO)[C@@H](O)[C@H]2O)n1 [Ribavirin, reference compound] | > 250 µM | – | – | EC50 (Punta Toro virus): 150 ± 141 µM |
